This is an account of results in ChEMBL document CHEMBL1240485, “Glycopeptide dendrimer colchicine conjugates targeting cancer cells” (Bioorg Med Chem, 2010).

Data set [1] has as its system MEF. Kind of data set: Cytotoxicity against MEF cells assessed as dead cells at 5 uM after 48 hrs by visual cell counting under the microscope. Conditions: mouse.
For data set [2], the system named is Jurkat. Kind of data set: Cytotoxicity against human Jurkat cells after 48 hrs. In kind it is functional. The settings on record: read-out: LD50 (the source's name). An outline of the steps:
(§1)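 Jurkat cells were grown in RPMI with 10% FCS, penicillin/streptomycin and L-glutamine at 37 °C and 5% CO2. They were seeded at 50,000 cells/mL and cultured overnight, then given compound from sterile water stock and held 48 h. Propidium iodide was added 2 min before FACS (excitation 488 nm). Dead cells were counted at 5 µM final. LD50 was derived from dose–response curves.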

The test system of data set [3] is Jurkat. Kind of data set: Cytotoxicity against human Jurkat cells assessed as dead cells at 5 uM after 48 hrs by propidium iodide-based FACS flow cytometry. In kind it is functional. An outline of the steps: as §1
In data set [4] the test system is Jurkat. Kind of data set: Cytotoxicity against human Jurkat cells at 5 uM after 48 hrs. The format is functional, cell-based. An outline of the steps: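 Jurkat cells (RPMI, 10% FCS, 37 °C, 5% CO2) seeded at 50,000 cells per mL, grown overnight, then dosed with colchicine–dendrimer conjugate at 5 μM final from sterile water stock. After 48 h, propidium iodide added 2 min before FACS (excitation 488 nm); dead vs healthy cells counted, reported as % dead cells.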

Molecules are shown by their SMILES. Calls of active or inactive are those of the source. No cut-off for these calls is given here. Bridge positions count the residues as written; N and C are the ends. Square brackets hold non-standard residues; d marks the D form. Peptide text beside a SMILES is read from it. I, II: the chains in the order shown. * marks the point of attachment. X1 = COc1cc2c(c(OC)c1OC)-c1ccc(OC)c(=O)cc1[C@@H](N(C(C)=O)C(=O)[C@H](CS)N*)CC2; X2 = O=C(CCS[C@@H]1O[C@H](CO)[C@H](O)[C@H](O)[C@H]1O)*; βGal = OC[C@H]1O[C@@H](*)[C@H](O)[C@@H](O)[C@H]1O; Dap = NC[C@H](N)C(=O)O; Mpa = O=C(O)CCS Some results are limits rather than exact numbers.

As for `COc1cc2c(c(OC)c1OC)-c1ccc(OC)c(=O)cc1[C@@H](N(C(C)=O)C(=O)[C@H](CS)NC(=O)[C@H](CC(=O)O)NC(=O)[C@H](CC(C)C)NC(=O)[C@H](Cc1ccc(O)cc1)NC(=O)[C@@H](NC(=O)[C@H](CNC(=O)[C@H](C)NC(=O)[C@H](CO)NC(=O)[C@H](CC(=O)O)NC(=O)[C@H](Cc1ccccc1)NC(=O)CCS[C@@H]1O[C@H](CO)[C@H](O)[C@H](O)[C@H]1O)NC(=O)[C@H](C)NC(=O)[C@H](CO)NC(=O)[C@H](CC(=O)O)NC(=O)[C@H](Cc1ccccc1)NC(=O)CCS[C@@H]1O[C@H](CO)[C@H](O)[C@H](O)[C@H]1O)[C@@H](C)O)CC2` (I: [Mpa](βGal)FDSA[Dap]TYLD-X1 / II: [Mpa](βGal)FDSA; amide I:6-II:C) [listing 1 of 2 here], the Activity in data set [1] came out at 68%.

Regarding `COc1cc2c(c(OC)c1OC)-c1ccc(OC)c(=O)cc1[C@@H](N(C(C)=O)C(=O)[C@H](CS)NC(=O)[C@H](CC(=O)O)NC(=O)[C@H](CC(C)C)NC(=O)[C@H](Cc1ccc(O)cc1)NC(=O)[C@@H](NC(=O)[C@H](CNC(=O)[C@H](C)NC(=O)[C@H](CO)NC(=O)[C@H](CC(=O)O)NC(=O)[C@H](Cc1ccccc1)NC(=O)CCS[C@@H]1O[C@H](CO)[C@H](O)[C@H](O)[C@H]1O)NC(=O)[C@H](C)NC(=O)[C@H](CO)NC(=O)[C@H](CC(=O)O)NC(=O)[C@H](Cc1ccccc1)NC(=O)CCS[C@@H]1O[C@H](CO)[C@H](O)[C@H](O)[C@H]1O)[C@@H](C)O)CC2` (I: [Mpa](βGal)FDSA[Dap]TYLD-X1 / II: [Mpa](βGal)FDSA; amide I:6-II:C) [listing 2 of 2 here], the CC50 in data set [2] amounted to 1.53 µM. Besides, the Activity entry in data set [3] is “<=91%”.

With `COc1cc2c(c(OC)c1OC)-c1ccc(OC)c(=O)cc1[C@@H](N(C(C)=O)C(=O)[C@H](CS)NC(=O)[C@H](CC(=O)O)NC(=O)[C@H](CC(C)C)NC(=O)[C@H](Cc1ccc(O)cc1)NC(=O)[C@@H](NC(=O)[C@H](CNC(=O)[C@H](C)NC(=O)[C@H](CO)NC(=O)[C@H](CC(N)=O)NC(=O)[C@H](Cc1ccccc1)NC(=O)CCS[C@@H]1O[C@H](CO)[C@H](O)[C@H](O)[C@H]1O)NC(=O)[C@H](C)NC(=O)[C@H](CO)NC(=O)[C@H](CC(N)=O)NC(=O)[C@H](Cc1ccccc1)NC(=O)CCS[C@@H]1O[C@H](CO)[C@H](O)[C@H](O)[C@H]1O)[C@@H](C)O)CC2` (I: [Mpa](βGal)FNSA[Dap]TYLD-X1 / II: [Mpa](βGal)FNSA; amide I:6-II:C) [listing 1 of 2 here], in data set [1], the Activity is 6%.

As for `COc1cc2c(c(OC)c1OC)-c1ccc(OC)c(=O)cc1[C@@H](N(C(C)=O)C(=O)[C@H](CS)NC(=O)[C@H](CC(=O)O)NC(=O)[C@H](CC(C)C)NC(=O)[C@H](Cc1ccc(O)cc1)NC(=O)[C@@H](NC(=O)[C@H](CNC(=O)[C@H](C)NC(=O)[C@H](CO)NC(=O)[C@H](CC(N)=O)NC(=O)[C@H](Cc1ccccc1)NC(=O)CCS[C@@H]1O[C@H](CO)[C@H](O)[C@H](O)[C@H]1O)NC(=O)[C@H](C)NC(=O)[C@H](CO)NC(=O)[C@H](CC(N)=O)NC(=O)[C@H](Cc1ccccc1)NC(=O)CCS[C@@H]1O[C@H](CO)[C@H](O)[C@H](O)[C@H]1O)[C@@H](C)O)CC2` (I: [Mpa](βGal)FNSA[Dap]TYLD-X1 / II: [Mpa](βGal)FNSA; amide I:6-II:C) [listing 2 of 2 here], in data set [2], the CC50 turned out to be 5.52 µM. For the same molecule, the Activity in data set [3] is reported as 19%.

For `COc1cc2c(c(OC)c1OC)-c1ccc(OC)c(=O)cc1[C@@H](N(C(C)=O)C(=O)[C@H](CS)NC(=O)[C@H](CCCCNC(=O)CCS[C@@H]1O[C@H](CO)[C@H](O)[C@H](O)[C@H]1O)NC(=O)[C@H](Cc1ccccc1)NC(=O)[C@H](CCCNC(=N)N)NC(=O)[C@H](CC(N)=O)NC(=O)[C@H](CNC(=O)[C@@H](NC(=O)[C@H](CCC(=O)O)NC(=O)[C@H](CC(=O)O)NC(=O)CNC(=O)CCS[C@@H]1O[C@H](CO)[C@H](O)[C@H](O)[C@H]1O)[C@@H](C)O)NC(=O)[C@@H](NC(=O)[C@H](CCC(=O)O)NC(=O)[C@H](CC(=O)O)NC(=O)CNC(=O)CCS[C@@H]1O[C@H](CO)[C@H](O)[C@H](O)[C@H]1O)[C@@H](C)O)CC2` (I: [Mpa](βGal)GDET[Dap]NRFK(X2)-X1 / II: [Mpa](βGal)GDET; amide I:6-II:C), in data set [4], the outcome was inactive.

On to `COc1cc2c(c(OC)c1OC)-c1ccc(OC)c(=O)cc1[C@@H](N(C(C)=O)C(=O)[C@H](CS)NC(=O)[C@H](CCCCNC(=O)CCS[C@@H]1O[C@H](CO)[C@H](O)[C@H](O)[C@H]1O)NC(=O)[C@H](Cc1ccccc1)NC(=O)[C@H](CCCNC(=N)N)NC(=O)[C@H](CC(N)=O)NC(=O)[C@H](CNC(=O)[C@@H](NC(=O)[C@H](CCC(=O)O)NC(=O)[C@H](CC(N)=O)NC(=O)CNC(=O)CCS[C@@H]1O[C@H](CO)[C@H](O)[C@H](O)[C@H]1O)[C@@H](C)O)NC(=O)[C@@H](NC(=O)[C@H](CCC(=O)O)NC(=O)[C@H](CC(N)=O)NC(=O)CNC(=O)CCS[C@@H]1O[C@H](CO)[C@H](O)[C@H](O)[C@H]1O)[C@@H](C)O)CC2` (I: [Mpa](βGal)GNET[Dap]NRFK(X2)-X1 / II: [Mpa](βGal)GNET; amide I:6-II:C), for which, in data set [4], the outcome was inactive.

As to `COc1cc2c(c(OC)c1OC)-c1ccc(OC)c(=O)cc1[C@@H](N(C(C)=O)C(=O)[C@H](CS)NC(=O)[C@H](CC(=O)O)NC(=O)[C@H](Cc1cnc[nH]1)NC(=O)[C@H](CCCNC(=N)N)NC(=O)[C@@H](NC(=O)[C@H](CNC(=O)[C@H](C)NC(=O)[C@H](Cc1cnc[nH]1)NC(=O)[C@H](CCCNC(=N)N)NC(=O)CNC(=O)CCS[C@@H]1O[C@H](CO)[C@H](O)[C@H](O)[C@H]1O)NC(=O)[C@H](C)NC(=O)[C@H](Cc1cnc[nH]1)NC(=O)[C@H](CCCNC(=N)N)NC(=O)CNC(=O)CCS[C@@H]1O[C@H](CO)[C@H](O)[C@H](O)[C@H]1O)[C@@H](C)O)CC2` (I: [Mpa](βGal)GRHA[Dap]TRHD-X1 / II: [Mpa](βGal)GRHA; amide I:6-II:C) [listing 1 of 2 here], in data set [1], the Activity is 51%.

Consider `COc1cc2c(c(OC)c1OC)-c1ccc(OC)c(=O)cc1[C@@H](N(C(C)=O)C(=O)[C@H](CS)NC(=O)[C@H](CC(=O)O)NC(=O)[C@H](Cc1cnc[nH]1)NC(=O)[C@H](CCCNC(=N)N)NC(=O)[C@@H](NC(=O)[C@H](CNC(=O)[C@H](C)NC(=O)[C@H](Cc1cnc[nH]1)NC(=O)[C@H](CCCNC(=N)N)NC(=O)CNC(=O)CCS[C@@H]1O[C@H](CO)[C@H](O)[C@H](O)[C@H]1O)NC(=O)[C@H](C)NC(=O)[C@H](Cc1cnc[nH]1)NC(=O)[C@H](CCCNC(=N)N)NC(=O)CNC(=O)CCS[C@@H]1O[C@H](CO)[C@H](O)[C@H](O)[C@H]1O)[C@@H](C)O)CC2` (I: [Mpa](βGal)GRHA[Dap]TRHD-X1 / II: [Mpa](βGal)GRHA; amide I:6-II:C) [listing 2 of 2 here], for which the CC50 in data set [2] was determined as 1.5 µM. The Activity in data set [3] came to 91%.

As to `CC[C@H](C)[C@H](NC(=O)[C@@H]1CCCN1C(=O)[C@H](CNC(=O)[C@@H]1CCCN1C(=O)CNC(=O)[C@H](CC(=O)O)NC(=O)[C@H](CCCCNC(=O)CCS[C@@H]1O[C@H](CO)[C@H](O)[C@H](O)[C@H]1O)NC(=O)CCS[C@@H]1O[C@H](CO)[C@H](O)[C@H](O)[C@H]1O)NC(=O)[C@@H]1CCCN1C(=O)CNC(=O)[C@H](CC(=O)O)NC(=O)[C@H](CCCCNC(=O)CCS[C@@H]1O[C@H](CO)[C@H](O)[C@H](O)[C@H]1O)NC(=O)CCS[C@@H]1O[C@H](CO)[C@H](O)[C@H](O)[C@H]1O)C(=O)N[C@@H](CCC(=O)O)C(=O)N[C@H](C(=O)N[C@@H](CS)C(=O)N(C(C)=O)[C@H]1CCc2cc(OC)c(OC)c(OC)c2-c2ccc(OC)c(=O)cc21)C(C)C` (I: [Mpa](βGal)K(X2)DGP[Dap]PIEV-X1 / II: [Mpa](βGal)K(X2)DGP; amide I:6-II:C), in data set [4], the result was inactive.

Take `CC[C@H](C)[C@H](NC(=O)[C@@H]1CCCN1C(=O)[C@H](CNC(=O)[C@@H]1CCCN1C(=O)CNC(=O)[C@H](CC(N)=O)NC(=O)[C@H](CCCCNC(=O)CCS[C@@H]1O[C@H](CO)[C@H](O)[C@H](O)[C@H]1O)NC(=O)CCS[C@@H]1O[C@H](CO)[C@H](O)[C@H](O)[C@H]1O)NC(=O)[C@@H]1CCCN1C(=O)CNC(=O)[C@H](CC(N)=O)NC(=O)[C@H](CCCCNC(=O)CCS[C@@H]1O[C@H](CO)[C@H](O)[C@H](O)[C@H]1O)NC(=O)CCS[C@@H]1O[C@H](CO)[C@H](O)[C@H](O)[C@H]1O)C(=O)N[C@@H](CCC(=O)O)C(=O)N[C@H](C(=O)N[C@@H](CS)C(=O)N(C(C)=O)[C@H]1CCc2cc(OC)c(OC)c(OC)c2-c2ccc(OC)c(=O)cc21)C(C)C` (I: [Mpa](βGal)K(X2)NGP[Dap]PIEV-X1 / II: [Mpa](βGal)K(X2)NGP; amide I:6-II:C): the outcome in data set [4] was inactive.

`COc1cc2c(c(OC)c1OC)-c1ccc(OC)c(=O)cc1[C@@H](NC(C)=O)CC2` [COLCHICINE]: in data set [2], the CC50 came out at 0.02 µM. The values for the Activity in data set [1] and in data set [3] were 57% and 85%, respectively.
